Laboratory results from ChEMBL document CHEMBL1671821, “Syntheses of 2-amino and 2-halothiazole derivatives as high-affinity metabotropic glutamate receptor subtype 5 ligands and potential radioligands for in vivo imaging” (J Med Chem, 2011).
Blank lines part the entries; values can stand above or below the compound they belong to.

Legend:
[1] = target: Metabotropic glutamate receptor 5 (Rattus norvegicus, UniProt P31424); experiment: Displacement of [3H]MPEP from mGluR5 in rat brain; assay type: tissue-based
Procedure, shortened: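 Competition binding on rat brain homogenate mGlu5 against [3H]MPEP at 1.0 nM. Run by the NIMH Psychoactive Drug Screening Program. Ki derived from triplicate determinations, n = 6 for some ligands. Values cited from earlier work were not measured here.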

[2] = target: Alpha-1A adrenergic receptor (Homo sapiens, UniProt P35348); experiment: Binding affinity to adrenergic alpha1A receptor
[3] = target: 5-hydroxytryptamine receptor 3A (Homo sapiens, UniProt P46098); experiment: Binding affinity to 5HT3 receptor
[4] = target: Muscarinic acetylcholine receptor M5 (Homo sapiens, UniProt P08912); experiment: Binding affinity to muscarinic M5 receptor
[5] = target: Mu-type opioid receptor (Homo sapiens, UniProt P35372); experiment: Binding affinity to MOR
[6] = Binding affinity to benzodiazepine receptor in rat brain; assay type: tissue-based
[7] = target: 5-hydroxytryptamine receptor 6 (Homo sapiens, UniProt P50406); experiment: Binding affinity to 5HT6 receptor
[8] = target: Sodium-dependent serotonin transporter (Homo sapiens, UniProt P31645); experiment: Binding affinity to SERT receptor
[9] = target: Histamine H3 receptor (Homo sapiens, UniProt Q9Y5N1); experiment: Binding affinity to histamine H3 receptor
[10] = target: 5-hydroxytryptamine receptor 1A (Homo sapiens, UniProt P08908); experiment: Binding affinity to 5HT1A receptor
[11] = Binding affinity to sigma 2 receptor
[12] = target: D(2) dopamine receptor (Homo sapiens, UniProt P14416); experiment: Binding affinity to dopamine D2 receptor
[13] = target: Sodium-dependent noradrenaline transporter (Homo sapiens, UniProt P23975); experiment: Binding affinity to NET
[14] = target: Metabotropic glutamate receptor 6 (Homo sapiens, UniProt O15303); experiment: Binding affinity to mGluR6 receptor
[15] = Binding affinity to GABAA receptor
[16] = target: Delta-type opioid receptor (Homo sapiens, UniProt P41143); experiment: Binding affinity to DOR
[17] = target: Metabotropic glutamate receptor 4 (Homo sapiens, UniProt Q14833); experiment: Binding affinity to mGluR4 receptor
[18] = target: Sigma non-opioid intracellular receptor 1 (Homo sapiens, UniProt Q99720); experiment: Binding affinity to sigma 1 receptor
[19] = target: D(4) dopamine receptor (Homo sapiens, UniProt P21917); experiment: Binding affinity to dopamine D4 receptor
[20] = target: Muscarinic acetylcholine receptor M3 (Homo sapiens, UniProt P20309); experiment: Binding affinity to muscarinic M3 receptor
[21] = target: 5-hydroxytryptamine receptor 7 (Homo sapiens, UniProt P34969); experiment: Binding affinity to 5HT7 receptor
[22] = target: Histamine H1 receptor (Homo sapiens, UniProt P35367); experiment: Binding affinity to histamine H1 receptor
[23] = Binding affinity to NMDA receptor PCP binding site
[24] = target: Alpha-1D adrenergic receptor (Homo sapiens, UniProt P25100); experiment: Binding affinity to adrenergic Alpha-1D receptor
[25] = target: Histamine H2 receptor (Homo sapiens, UniProt P25021); experiment: Binding affinity to histamine H2 receptor
[26] = target: Alpha-1B adrenergic receptor (Homo sapiens, UniProt P35368); experiment: Binding affinity to adrenergic Alpha-1B receptor
[27] = target: 5-hydroxytryptamine receptor 1B (Homo sapiens, UniProt P28222); experiment: Binding affinity to 5HT1B receptor
[28] = target: Muscarinic acetylcholine receptor M4 (Homo sapiens, UniProt P08173); experiment: Binding affinity to muscarinic M4 receptor
[29] = target: Metabotropic glutamate receptor 1 (Homo sapiens, UniProt Q13255); experiment: Binding affinity to mGluR1 receptor
[30] = target: 5-hydroxytryptamine receptor 2A (Homo sapiens, UniProt P28223); experiment: Binding affinity to 5HT2A receptor
[31] = target: D(3) dopamine receptor (Homo sapiens, UniProt P35462); experiment: Binding affinity to dopamine D3 receptor
[32] = target: D(1A) dopamine receptor (Homo sapiens, UniProt P21728); experiment: Binding affinity to dopamine D1 receptor
[33] = target: Kappa-type opioid receptor (Homo sapiens, UniProt P41145); experiment: Binding affinity to KOR
[34] = target: 5-hydroxytryptamine receptor 1E (Homo sapiens, UniProt P28566); experiment: Binding affinity to 5HT1E receptor
[35] = target: 5-hydroxytryptamine receptor 2B (Homo sapiens, UniProt P41595); experiment: Binding affinity to 5HT2B receptor
[36] = target: Beta-1 adrenergic receptor (Homo sapiens, UniProt P08588); experiment: Binding affinity to adrenergic beta1 receptor
[37] = target: 5-hydroxytryptamine receptor 1D (Homo sapiens, UniProt P28221); experiment: Binding affinity to 5HT1D receptor
[38] = target: Beta-3 adrenergic receptor (Homo sapiens, UniProt P13945); experiment: Binding affinity to adrenergic beta3 receptor
[39] = target: Sodium-dependent dopamine transporter (Homo sapiens, UniProt Q01959); experiment: Binding affinity to DAT
[40] = target: Beta-2 adrenergic receptor (Homo sapiens, UniProt P07550); experiment: Binding affinity to adrenergic beta2 receptor
[41] = target: Histamine H4 receptor (Homo sapiens, UniProt Q9H3N8); experiment: Binding affinity to histamine H4 receptor
[42] = target: Alpha-2A adrenergic receptor (Homo sapiens, UniProt P08913); experiment: Binding affinity to adrenergic alpha2A receptor
[43] = target: D(1B) dopamine receptor (Homo sapiens, UniProt P21918); experiment: Binding affinity to dopamine D5 receptor
[44] = target: Muscarinic acetylcholine receptor M1 (Homo sapiens, UniProt P11229); experiment: Binding affinity to muscarinic M1 receptor
[45] = target: Alpha-2C adrenergic receptor (Homo sapiens, UniProt P18825); experiment: Binding affinity to adrenergic Alpha-2C receptor
[46] = target: Muscarinic acetylcholine receptor M2 (Homo sapiens, UniProt P08172); experiment: Binding affinity to muscarinic M2 receptor
[47] = target: Metabotropic glutamate receptor 2 (Homo sapiens, UniProt Q14416); experiment: Binding affinity to mGluR2 receptor
[48] = target: 5-hydroxytryptamine receptor 5A (Homo sapiens, UniProt P47898); experiment: Binding affinity to 5HT5A receptor
[49] = target: Alpha-2B adrenergic receptor (Homo sapiens, UniProt P18089); experiment: Binding affinity to adrenergic alpha2B receptor
[50] = target: 5-hydroxytryptamine receptor 2C (Homo sapiens, UniProt P28335); experiment: Binding affinity to 5HT2C receptor
[51] = target: Metabotropic glutamate receptor 8 (Homo sapiens, UniProt O00222); experiment: Binding affinity to mGluR8 receptor

Metabotropic glutamate receptor 5, sequence (P31424 whole entry): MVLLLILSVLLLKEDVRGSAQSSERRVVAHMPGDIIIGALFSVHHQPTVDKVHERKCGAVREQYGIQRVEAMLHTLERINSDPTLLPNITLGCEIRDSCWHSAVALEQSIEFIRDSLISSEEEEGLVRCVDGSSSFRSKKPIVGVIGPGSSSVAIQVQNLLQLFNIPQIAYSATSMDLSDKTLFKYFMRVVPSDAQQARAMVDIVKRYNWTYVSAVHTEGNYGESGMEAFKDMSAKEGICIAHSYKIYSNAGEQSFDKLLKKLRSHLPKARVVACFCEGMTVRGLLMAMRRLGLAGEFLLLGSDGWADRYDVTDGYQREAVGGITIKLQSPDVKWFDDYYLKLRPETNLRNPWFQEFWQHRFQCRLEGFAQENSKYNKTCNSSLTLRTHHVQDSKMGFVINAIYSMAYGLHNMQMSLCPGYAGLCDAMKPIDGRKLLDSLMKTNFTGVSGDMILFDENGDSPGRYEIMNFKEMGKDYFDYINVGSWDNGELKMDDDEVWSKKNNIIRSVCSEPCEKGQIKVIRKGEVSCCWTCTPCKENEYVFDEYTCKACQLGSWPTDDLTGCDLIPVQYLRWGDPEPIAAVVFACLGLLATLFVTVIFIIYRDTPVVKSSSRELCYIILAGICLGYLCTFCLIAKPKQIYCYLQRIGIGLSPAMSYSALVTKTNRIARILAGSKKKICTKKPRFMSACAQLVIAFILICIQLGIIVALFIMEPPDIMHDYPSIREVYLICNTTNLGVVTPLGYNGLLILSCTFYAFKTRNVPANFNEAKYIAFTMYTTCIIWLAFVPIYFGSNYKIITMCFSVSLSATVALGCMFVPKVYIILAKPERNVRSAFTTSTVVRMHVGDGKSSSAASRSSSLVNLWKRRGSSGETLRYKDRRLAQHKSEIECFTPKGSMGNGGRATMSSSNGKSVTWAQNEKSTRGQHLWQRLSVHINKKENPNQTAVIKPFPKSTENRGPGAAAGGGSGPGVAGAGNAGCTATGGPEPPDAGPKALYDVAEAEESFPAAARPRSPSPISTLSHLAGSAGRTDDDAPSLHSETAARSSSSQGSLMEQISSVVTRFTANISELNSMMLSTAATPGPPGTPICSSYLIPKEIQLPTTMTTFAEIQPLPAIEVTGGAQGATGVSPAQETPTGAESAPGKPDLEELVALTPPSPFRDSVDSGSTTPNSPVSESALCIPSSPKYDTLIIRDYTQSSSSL
Muscarinic acetylcholine receptor M3, sequence (P20309 whole entry): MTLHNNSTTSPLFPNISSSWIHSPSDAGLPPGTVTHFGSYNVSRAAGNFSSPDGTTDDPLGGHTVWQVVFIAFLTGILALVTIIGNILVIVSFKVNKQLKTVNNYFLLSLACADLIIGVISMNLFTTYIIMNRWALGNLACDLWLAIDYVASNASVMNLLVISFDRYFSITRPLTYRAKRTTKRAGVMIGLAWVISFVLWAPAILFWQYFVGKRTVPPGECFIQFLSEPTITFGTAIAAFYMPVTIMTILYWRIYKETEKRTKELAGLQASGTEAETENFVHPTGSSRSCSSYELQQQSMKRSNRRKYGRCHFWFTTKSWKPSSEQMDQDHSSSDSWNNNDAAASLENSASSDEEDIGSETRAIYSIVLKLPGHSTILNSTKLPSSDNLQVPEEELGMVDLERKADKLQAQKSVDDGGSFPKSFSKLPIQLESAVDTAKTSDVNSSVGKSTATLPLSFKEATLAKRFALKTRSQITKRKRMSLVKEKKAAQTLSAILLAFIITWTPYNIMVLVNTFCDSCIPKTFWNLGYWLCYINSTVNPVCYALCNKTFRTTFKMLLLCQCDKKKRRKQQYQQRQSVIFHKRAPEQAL
Metabotropic glutamate receptor 4, sequence (Q14833 whole entry): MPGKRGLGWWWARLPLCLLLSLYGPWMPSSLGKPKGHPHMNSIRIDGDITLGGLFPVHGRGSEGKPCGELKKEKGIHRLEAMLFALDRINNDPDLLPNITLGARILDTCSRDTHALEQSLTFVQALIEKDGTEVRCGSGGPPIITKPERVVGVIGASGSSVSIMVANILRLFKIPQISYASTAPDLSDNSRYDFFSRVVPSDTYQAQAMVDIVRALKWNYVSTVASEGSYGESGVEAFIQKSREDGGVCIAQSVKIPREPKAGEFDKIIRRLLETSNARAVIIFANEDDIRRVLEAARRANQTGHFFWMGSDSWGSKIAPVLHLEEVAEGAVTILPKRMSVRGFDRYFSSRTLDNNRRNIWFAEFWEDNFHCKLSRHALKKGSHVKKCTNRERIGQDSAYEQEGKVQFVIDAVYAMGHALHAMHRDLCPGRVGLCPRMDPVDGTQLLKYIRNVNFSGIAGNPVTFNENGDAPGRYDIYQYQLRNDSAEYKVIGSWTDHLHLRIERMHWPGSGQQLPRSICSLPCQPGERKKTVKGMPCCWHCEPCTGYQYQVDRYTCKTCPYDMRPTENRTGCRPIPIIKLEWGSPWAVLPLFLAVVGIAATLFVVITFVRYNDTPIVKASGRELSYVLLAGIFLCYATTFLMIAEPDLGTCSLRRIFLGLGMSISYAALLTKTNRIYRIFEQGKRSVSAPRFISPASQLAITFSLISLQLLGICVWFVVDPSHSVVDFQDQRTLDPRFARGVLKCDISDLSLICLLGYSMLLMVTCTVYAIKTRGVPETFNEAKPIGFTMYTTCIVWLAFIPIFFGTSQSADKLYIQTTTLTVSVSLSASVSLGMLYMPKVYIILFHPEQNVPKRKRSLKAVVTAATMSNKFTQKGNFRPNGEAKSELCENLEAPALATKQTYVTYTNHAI
Sodium-dependent dopamine transporter, sequence (Q01959 whole entry): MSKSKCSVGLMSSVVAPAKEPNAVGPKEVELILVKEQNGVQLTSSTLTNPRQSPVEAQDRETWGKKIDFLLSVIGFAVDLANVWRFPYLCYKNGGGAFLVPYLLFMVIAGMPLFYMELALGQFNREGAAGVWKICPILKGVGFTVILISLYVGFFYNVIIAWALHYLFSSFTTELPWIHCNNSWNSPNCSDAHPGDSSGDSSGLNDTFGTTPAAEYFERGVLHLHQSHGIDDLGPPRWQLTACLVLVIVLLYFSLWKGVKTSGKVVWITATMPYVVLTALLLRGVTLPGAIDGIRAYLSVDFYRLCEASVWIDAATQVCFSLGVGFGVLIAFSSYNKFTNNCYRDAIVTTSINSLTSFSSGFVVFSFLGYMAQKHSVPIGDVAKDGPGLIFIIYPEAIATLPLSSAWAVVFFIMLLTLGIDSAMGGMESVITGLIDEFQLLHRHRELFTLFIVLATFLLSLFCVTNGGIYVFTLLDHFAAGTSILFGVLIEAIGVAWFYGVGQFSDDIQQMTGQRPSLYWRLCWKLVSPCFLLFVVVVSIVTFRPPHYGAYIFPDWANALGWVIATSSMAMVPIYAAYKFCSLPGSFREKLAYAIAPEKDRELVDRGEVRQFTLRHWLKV
5-hydroxytryptamine receptor 1A, sequence (P08908 whole entry): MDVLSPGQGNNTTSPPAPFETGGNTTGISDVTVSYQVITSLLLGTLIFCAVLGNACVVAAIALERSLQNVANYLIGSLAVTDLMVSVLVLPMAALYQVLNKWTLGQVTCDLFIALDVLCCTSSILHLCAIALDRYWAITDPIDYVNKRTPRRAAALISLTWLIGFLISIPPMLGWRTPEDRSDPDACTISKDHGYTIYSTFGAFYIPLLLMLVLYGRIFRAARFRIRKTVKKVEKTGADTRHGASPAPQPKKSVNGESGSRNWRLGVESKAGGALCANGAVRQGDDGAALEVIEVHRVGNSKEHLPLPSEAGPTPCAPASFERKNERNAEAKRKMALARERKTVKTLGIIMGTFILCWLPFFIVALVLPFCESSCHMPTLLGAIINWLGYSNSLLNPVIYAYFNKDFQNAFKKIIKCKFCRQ
D(3) dopamine receptor, sequence (P35462 whole entry): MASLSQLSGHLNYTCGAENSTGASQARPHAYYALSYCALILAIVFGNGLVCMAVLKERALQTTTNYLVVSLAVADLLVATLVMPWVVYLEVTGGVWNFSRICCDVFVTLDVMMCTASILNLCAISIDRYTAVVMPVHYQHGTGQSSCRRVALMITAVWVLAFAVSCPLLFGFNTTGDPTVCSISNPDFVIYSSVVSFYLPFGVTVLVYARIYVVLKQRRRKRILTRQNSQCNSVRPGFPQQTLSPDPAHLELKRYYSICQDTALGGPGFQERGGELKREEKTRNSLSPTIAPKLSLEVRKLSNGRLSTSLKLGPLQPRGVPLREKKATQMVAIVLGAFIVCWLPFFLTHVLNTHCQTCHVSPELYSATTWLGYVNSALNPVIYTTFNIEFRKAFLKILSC
Muscarinic acetylcholine receptor M5, sequence (P08912 whole entry): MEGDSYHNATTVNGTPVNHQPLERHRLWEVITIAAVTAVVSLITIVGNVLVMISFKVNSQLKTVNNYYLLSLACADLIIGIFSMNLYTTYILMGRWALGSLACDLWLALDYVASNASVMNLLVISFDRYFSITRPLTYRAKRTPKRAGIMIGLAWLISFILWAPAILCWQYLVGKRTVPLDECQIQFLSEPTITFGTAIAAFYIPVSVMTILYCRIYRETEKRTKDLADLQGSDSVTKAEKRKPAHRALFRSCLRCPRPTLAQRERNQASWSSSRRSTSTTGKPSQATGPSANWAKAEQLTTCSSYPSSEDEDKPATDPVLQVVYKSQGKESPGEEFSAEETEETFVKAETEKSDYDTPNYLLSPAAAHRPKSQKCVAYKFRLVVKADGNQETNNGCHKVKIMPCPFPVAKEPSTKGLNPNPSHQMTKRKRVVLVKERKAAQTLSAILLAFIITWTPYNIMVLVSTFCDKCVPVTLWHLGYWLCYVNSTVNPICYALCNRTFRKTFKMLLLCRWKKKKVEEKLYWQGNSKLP
5-hydroxytryptamine receptor 5A, sequence (P47898 whole entry): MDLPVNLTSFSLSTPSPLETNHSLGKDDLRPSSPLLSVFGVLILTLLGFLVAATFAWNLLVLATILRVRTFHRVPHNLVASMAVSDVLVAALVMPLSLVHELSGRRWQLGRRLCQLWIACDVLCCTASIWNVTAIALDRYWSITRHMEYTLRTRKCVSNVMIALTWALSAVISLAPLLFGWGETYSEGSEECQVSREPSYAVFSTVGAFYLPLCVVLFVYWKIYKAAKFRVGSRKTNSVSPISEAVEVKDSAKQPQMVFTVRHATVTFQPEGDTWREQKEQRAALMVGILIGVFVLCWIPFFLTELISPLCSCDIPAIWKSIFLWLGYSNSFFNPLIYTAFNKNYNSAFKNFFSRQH

Compound: COc1cccc(C#Cc2csc(F)n2)c1
- Ki [1]: 22.7 nM

Compound: N#CCc1cccc(C#Cc2csc(N)n2)c1
- Ki [1]: 5.9 nM

Compound: COc1cccc(C#Cc2csc(N)n2)c1
- Ki [1]: 18.6 nM

Compound: COc1cccc(C#Cc2csc(Cl)n2)c1
- Ki [1]: 8.1 nM

Compound: COc1cccc(C#Cc2csc(Br)n2)c1
- Ki [1]: 22.3 nM

Compound: N#Cc1cccc(C#Cc2csc(I)n2)c1
- Ki [1]: 4.2 nM

Compound: N#CCc1cccc(C#Cc2csc(I)n2)c1
- Ki [1]: 23.3 nM

Compound: COc1cccc(C#Cc2csc(I)n2)c1
- Ki [1]: 133 nM

Compound: N#CCc1cccc(C#Cc2csc(F)n2)c1
- Ki [1]: 3.9 nM

Compound: Fc1nc(C#Cc2ccccc2)cs1
- Ki [1]: 122 nM

Stronger by Ki [1], values ahead:

- Ki [1]: 0.9 nM
Compound: N#Cc1cccc(C#Cc2csc(N)n2)c1

- Ki [1]: 0.25 nM
Compound: N#Cc1cc(F)cc(C#Cc2csc(N)n2)c1

- Ki [1]: 0.27 nM
Compound: N#Cc1cccc(C#Cc2csc(Cl)n2)c1

- Ki [1]: 0.4 nM
Compound: N#Cc1cc(F)cc(C#Cc2csc(Cl)n2)c1

- Ki [1]: 3.1 nM
Compound: N#CCc1cccc(C#Cc2csc(Cl)n2)c1

- Ki [1]: 3.7 nM
Compound: N#Cc1cccc(C#Cc2csc(Br)n2)c1

- Ki [1]: 0.95 nM
Compound: N#Cc1cc(F)cc(C#Cc2csc(Br)n2)c1

- Ki [1]: 3.3 nM
Compound: N#CCc1cccc(C#Cc2csc(Br)n2)c1

- Ki [1]: 1.3 nM
Compound: N#Cc1cc(F)cc(C#Cc2csc(I)n2)c1

- Ki [1]: 1.6 nM
Compound: N#Cc1cccc(C#Cc2csc(F)n2)c1

- Ki [2]: > 10 µM
- Ki [3]: > 10 µM
- Ki [4]: > 10 µM
- Ki [5]: > 10 µM
- Ki [6]: > 10 µM
- Ki [7]: > 10 µM
- Ki [8]: > 10 µM
- Ki [9]: > 10 µM
- Ki [10]: > 10 µM
- Ki [11]: > 10 µM
- Ki [12]: > 10 µM
- Ki [13]: > 10 µM
- Ki [14]: > 10 µM
- Ki [15]: > 10 µM
- Ki [16]: > 10 µM
- Ki [17]: > 10 µM
- Ki [18]: > 10 µM
- Ki [19]: > 10 µM
- Ki [20]: > 10 µM
- Ki [21]: > 10 µM
- Ki [22]: > 10 µM
- Ki [23]: > 10 µM
- Ki [24]: > 10 µM
- Ki [25]: > 10 µM
- Ki [26]: > 10 µM
- Ki [27]: > 10 µM
- Ki [28]: > 10 µM
- Ki [29]: > 10 µM
- Ki [30]: > 10 µM
- Ki [31]: > 10 µM
- Ki [32]: > 10 µM
- Ki [33]: > 10 µM
- Ki [34]: > 10 µM
- Ki [35]: > 10 µM
- Ki [36]: > 10 µM
- Ki [37]: > 10 µM
- Ki [38]: > 10 µM
- Ki [39]: > 10 µM
- Ki [40]: > 10 µM
- Ki [41]: > 10 µM
- Ki [42]: > 10 µM
- Ki [43]: > 10 µM
- Ki [44]: > 10 µM
- Ki [45]: > 10 µM
- Ki [1]: 0.28 nM
- Ki [46]: > 10 µM
- Ki [47]: > 10 µM
- Ki [48]: > 10 µM
- Ki [49]: > 10 µM
- Ki [50]: > 10 µM
- Ki [51]: > 10 µM
Compound: N#Cc1cc(F)cc(C#Cc2csc(F)n2)c1

- Ki [1]: 0.036 nM
Compound: N#Cc1cc(F)cc(C#Cc2csc(CF)n2)c1

- Ki [1]: 0.08 nM
Compound: Cc1nc(C#Cc2cc(F)cc(C#N)c2)cs1
